{"source": "paper PMC3268775", "about": "(Journal of the American Chemical Society, 2012)", "key": {"Y731F-α2": {"biological_target": "T1, Y731F-α2 (Escherichia coli, UniProt P00452, Y731F)", "T1 sequence (P00452 1-761 Y731F)": "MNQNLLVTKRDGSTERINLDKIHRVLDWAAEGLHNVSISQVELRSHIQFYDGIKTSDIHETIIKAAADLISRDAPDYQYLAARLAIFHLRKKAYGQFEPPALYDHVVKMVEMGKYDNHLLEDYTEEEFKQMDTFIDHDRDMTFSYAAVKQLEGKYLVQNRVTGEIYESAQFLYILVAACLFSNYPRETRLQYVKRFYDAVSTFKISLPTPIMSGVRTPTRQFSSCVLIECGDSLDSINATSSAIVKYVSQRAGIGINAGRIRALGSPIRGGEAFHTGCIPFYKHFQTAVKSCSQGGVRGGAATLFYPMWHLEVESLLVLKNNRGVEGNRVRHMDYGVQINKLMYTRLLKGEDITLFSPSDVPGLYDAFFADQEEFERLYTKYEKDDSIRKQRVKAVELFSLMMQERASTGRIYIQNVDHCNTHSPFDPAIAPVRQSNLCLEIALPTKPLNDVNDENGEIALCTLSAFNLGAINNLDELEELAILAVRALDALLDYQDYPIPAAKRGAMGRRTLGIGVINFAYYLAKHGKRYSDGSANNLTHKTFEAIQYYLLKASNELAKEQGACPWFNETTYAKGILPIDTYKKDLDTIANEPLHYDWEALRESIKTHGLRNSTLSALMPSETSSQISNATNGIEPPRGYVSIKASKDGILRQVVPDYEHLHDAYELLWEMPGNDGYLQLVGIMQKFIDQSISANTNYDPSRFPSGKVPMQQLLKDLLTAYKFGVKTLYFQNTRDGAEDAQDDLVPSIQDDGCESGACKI", "test": "[Re^I]* emission lifetime of peptide bound to Y731F-α2", "assay_type": "binding", "conditions": "10 μM peptide, 20 μM α2, pH 8.3", "summary_of_the_method": "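Time-resolved [Re] emission, monitored at 610 nm. Samples held 10 μM Re-labelled test peptide, 200 μM Ru(NH3)6Cl3, 1 mM CDP and 3 mM ATP in 50 mM sodium borate, pH 8.3, 15 mM MgSO4, 5% glycerol. For the bound state, 20 μM His6-tagged E. coli α2 mutant was added. Samples were equilibrated 3 min at 23 °C and measured while flowing. Lifetimes came from weighted least-squares fits of averaged traces.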"}, "C439S-α2": {"biological_target": "T2, C439S-α2 (Escherichia coli, UniProt P00452, C439S)", "T2 sequence (P00452 1-761 C439S)": "T1 sequence (P00452 1-761 Y731F) with C439S, F731Y", "test": "Flash-quench transient absorption: •F3Y radical in presence of C439S-α2", "assay_type": "biochemical"}, "α2 mutants": {"tested_on": "α2 mutants", "test": "Charge-separated state lifetime in presence of α2 proteins", "assay_type": "physicochemical, Escherichia coli", "conditions": "each of the protein mutants, in words"}, "wt-α2": {"biological_target": "T3, wt-α2 (Escherichia coli, UniProt P00452)", "T3 sequence (P00452 1-761)": "T1 sequence (P00452 1-761 Y731F) with F731Y", "test": "Flash-quench transient absorption: •F3Y radical in presence of wt-α2", "assay_type": "biochemical"}, "[1]": {"test": "Transient absorption of the charge-separated state, free peptide", "assay_type": "physicochemical", "conditions": "50 μM peptide, 50 mM sodium borate pH 8.3, λexc 355 nm", "summary_of_the_method": "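Transient absorption decays were read at 380, 480 (Re excited state), 525 (bpy anion) and 425 nm (F3Y radical). ΔOD came from PMT voltage against the pre-flash baseline. Short decays were fitted from the maximum-amplitude point, averaging 3–6 traces.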"}, "[2]": {"conditions": "C439S-α2, average across three wavelengths (395, 410, 425 nm)"}}, "note": "Changes are numbered by the printed parent chain. Numbered stars: 1 amine (or outer) side, 2 acyl side, 3 side chain; on linkers, the order of the positions; unused ones are H or OH. Square brackets hold non-standard residues; d marks the D form. Peptide text beside a SMILES is read from it. * marks the point of attachment. Isonicotinoyl(2-(4-Me-2-Py)) = Cc1ccnc(-c2cc(C(=O)*)ccn2)c1; X1 = O=C([C@H](Cc1c(F)cc(O)c(F)c1F)N[*:1])[*:2]", "data": [{"smiles": "CC[C@H](C)[C@H](NC(=O)[C@H](CCC(N)=O)NC(=O)CNC(=O)[C@@H](NC(=O)[C@H](CC(C)C)NC(=O)[C@H](Cc1c(F)cc(O)c(F)c1F)NC(=O)c1ccnc(-c2cc(C)ccn2)c1)C(C)C)C(=O)N[C@@H](CC(=O)O)C(=O)N[C@@H](CO)C(=O)N[C@@H](CCC(=O)O)C(=O)N[C@H](C(=O)N[C@@H](CC(=O)O)C(=O)N[C@H](C(=O)N[C@@H](CC(=O)O)C(=O)N[C@@H](CC(=O)O)C(=O)N[C@@H](CC(C)C)C(=O)N[C@@H](CO)C(=O)N[C@@H](CC(N)=O)C(=O)N[C@@H](Cc1ccccc1)C(=O)N[C@@H](CCC(N)=O)C(=O)N[C@@H](CC(C)C)C(=O)O)[C@@H](C)O)C(C)C", "note": "[[Re]–F3Y–βC19] ({Isonicotinoyl(2-(4-Me-2-Py))}-[X1]LVGQIDSEVDTDDLSNFQL-OH; N-terminus and C-terminus assumed)", "values": [{"measurement": "[Re^I]* emission lifetime, \"on\" state", "setting": "Y731F-α2", "result": 29, "unit": "ns"}, {"measurement": "•F3Y radical decay profile (in words)", "setting": "C439S-α2; C439S-α2", "result": "biexponential decay owing to the contribution of a significantly shorter lifetime component"}, {"measurement": "•F3Y radical decay: small amplitude component (\"on\" state)", "setting": "C439S-α2; C439S-α2", "result": 20, "unit": "%"}, {"measurement": "amplitude of long phase", "setting": "C439S-α2; C439S-α2, 395 nm", "result": 81, "unit": "%"}, {"measurement": "amplitude of short phase", "setting": "C439S-α2; C439S-α2, 395 nm", "result": 19, "unit": "%"}, {"measurement": "•F3Y lifetime, short phase", "setting": "C439S-α2; C439S-α2, 395 nm, biexponential", "result": "2.2 ± 1", "unit": "μs"}, {"measurement": "•F3Y lifetime, long phase", "setting": "C439S-α2; C439S-α2, 395 nm, biexponential, 50 μM peptide, 100 μM C439S-α2, 1 mM Ru(NH3)6Cl3, 1 mM CDP, 3 mM ATP, borate pH 8.3", "result": "17.3 ± 0.9", "unit": "μs"}, {"measurement": "•F3Y lifetime, \"off\" state", "setting": "C439S-α2; [2]", "result": "16.9 ± 0.7", "unit": "μs"}, {"measurement": "•F3Y lifetime, \"on\" state", "setting": "C439S-α2; [2]", "result": "2.5 ± 1.0", "unit": "μs"}, {"measurement": "charge-separated state lifetime vs protein mutant", "setting": "α2 mutants", "result": "Identical lifetimes"}, {"measurement": "•F3Y radical decay profile (in words)", "setting": "wt-α2; wt-α2", "result": "biexponential decay owing to the contribution of a significantly shorter lifetime component"}, {"measurement": "injection rate", "setting": "wt-α2; wt-α2, Eq. 1: kox = 1/τon − 1/τoff", "result": "(3 ± 2) × 10^5 s^−1"}, {"measurement": "•F3Y lifetime, short phase", "setting": "wt-α2; wt-α2, averaged across wavelengths", "result": "3.0 ± 1.4", "unit": "μs"}, {"measurement": "•F3Y lifetime, long phase", "setting": "wt-α2; wt-α2, averaged across wavelengths, 50 μM peptide, 100 μM α2, 1 mM Ru(NH3)6Cl3, 1 mM CDP, 3 mM ATP, borate pH 8.3", "result": "15.4 ± 0.5", "unit": "μs"}, {"measurement": "decay time constant of transient signal, [Re^I]*", "setting": "[1]; λdet 380 nm, 1 mM CDP, 3 mM ATP, 15 mM MgSO4, 5% glycerol", "result": "60 ± 2", "unit": "ns"}, {"measurement": "decay time constant of transient signal, [Re^I]*", "setting": "[1]; λdet 480 nm", "result": "61 ± 2", "unit": "ns"}]}]}
